Measured values of several laboratories.
Target: Phosphatidylinositol 5-phosphate 4-kinase type-2 gamma (PIP4K2C, Homo sapiens, UniProt Q8TBX8)
Sequence (Q8TBX8 1-421, as in one of the studies): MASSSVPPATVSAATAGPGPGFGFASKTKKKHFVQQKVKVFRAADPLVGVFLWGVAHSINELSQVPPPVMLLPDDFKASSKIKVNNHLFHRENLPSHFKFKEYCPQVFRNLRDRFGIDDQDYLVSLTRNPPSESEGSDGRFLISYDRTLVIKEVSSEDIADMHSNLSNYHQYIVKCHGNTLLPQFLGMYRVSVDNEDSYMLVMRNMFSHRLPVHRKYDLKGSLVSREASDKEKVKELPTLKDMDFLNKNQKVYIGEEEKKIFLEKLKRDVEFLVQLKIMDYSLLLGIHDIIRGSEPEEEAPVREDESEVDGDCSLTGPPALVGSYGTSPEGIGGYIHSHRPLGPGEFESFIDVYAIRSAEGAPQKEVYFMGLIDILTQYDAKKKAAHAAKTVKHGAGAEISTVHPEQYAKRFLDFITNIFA

SMILES	test	conditions	remaining binding
O=C(Nc1c[nH]nc1C(=O)NC1CCNCC1)c1cc(F)cc(F)c1	binding, competition with immobilised ligand	1 µM	76%
CC(C)CC(=O)N1CCc2nc(-c3ccc(Br)cc3)nc(N(C)Cc3ccccc3)c2C1	cell-free assay, competition with immobilised ligand	0.1 µM	96%
O=C(NCCCN1CCOCC1)c1ccc(Nc2ncc(Cl)c(-c3ccc(Cl)s3)n2)cc1	binding, competition with immobilised ligand	1 µM	15%
Cc1nc(NC(=O)N2CCC[C@H]2C(N)=O)sc1-c1ccnc(C(C)(C)C(F)(F)F)c1	binding, competition with immobilised ligand	10 µM	100%
N[C@H]1CCN(c2nccc(-c3cnn4ncccc34)n2)C1	binding	1 µM	81%
COc1cnc(Nc2cccc(S(N)(=O)=O)c2)nc1N1CCN(c2ccccc2)CC1	binding, competition with immobilised ligand	1 µM	95%
Cc1cnn2ncc(-c3ccnc(N(C)C)n3)c2c1	binding	1 µM	80%
C[C@@H](c1ccc(-n2cnc3c(N)ncnc32)cc1)N1CCc2nn(C)c(Cc3ccccc3)c2C1=O	binding, competition with immobilised ligand	0.1 µM	96%
CNCc1ccccc1-c1csc([C@H](C)Nc2nc(C)nc3cc(OC)c(OC)cc23)c1	cell-free assay, competition with immobilised ligand	1 µM	100%
COc1ccnn2ncc(-c3ccnc(N(C)C)n3)c12	binding	1 µM	80%
O=C(c1ccc(Nc2ncc(Cl)c(-c3cc4ccccc4s3)n2)cc1)N1CCC(N2CCCC2)CC1	binding, competition with immobilised ligand	1 µM	6.7%
CCS(=O)(=O)c1cc2cc(C[C@@](O)(CC(C)(C)c3ccc(F)cc3C(N)=O)C(F)(F)F)[nH]c2cn1	cell-free assay, competition with immobilised ligand	1 µM	100%
C[C@H]1CCN(c2nccc(-c3cnn4ncccc34)n2)C1	binding	1 µM	42%
O=C(c1ccc(Nc2ncc(Cl)c(-c3ccc(Cl)s3)n2)cc1)N1CCC(N2CCCC2)CC1	binding, competition with immobilised ligand	1 µM	5.9%
Cc1c(NC(=O)c2cc(C(N)=O)nc3cc(F)ccc23)c(C(F)(F)F)nn1Cc1ccc(C(C)(C)C)cc1	cell-free assay, competition with immobilised ligand	1 µM	76%
COc1cnc(Nc2cccc(S(N)(=O)=O)c2)nc1N1CCN(c2ccccc2)C(=O)C1	binding, competition with immobilised ligand	1 µM	0.95%
CNC(=O)c1ccc(Nc2ncc(C(F)(F)F)c(NCc3nccnc3N(C)S(C)(=O)=O)n2)cc1	cell-free assay, competition with immobilised ligand	0.1 µM	40%
CN(CCCC(F)(F)F)c1nccc(-c2cnn3ncccc23)n1	binding	1 µM	100%
c1cncc(-c2cccc(Nc3nccc(NC4CCCCC4)n3)c2)c1	binding, competition with immobilised ligand	10 µM	21%
CN(c1nccc(-c2cnn3ncccc23)n1)C1CC1	binding	1 µM	100%
CC(=O)N1CCC(c2ccc(C(=O)NC3=NCCN3)cc2C(F)(F)F)CC1	cell-free assay, competition with immobilised ligand	1 µM	94%
FC(F)(F)Oc1cccc(-c2cnc3ccc(-c4ccncc4)nn23)c1	cell-free assay, competition with immobilised ligand	5 µM	32%
